Laboratory results taken from ChEMBL document CHEMBL3580604, “Flavonoids from Matteuccia struthiopteris and Their Anti-influenza Virus (H1N1) Activity” (J Nat Prod, 2015).
Active and inactive are the calls of the source. No cut-off for these calls is given here.

Assays:
[1] = target: Neuraminidase (Influenza A virus) (UniProt B4URF0); assay: Inhibition of Influenza A virus A/PR/8/34 (H1N1) neuraminidase activity measured in infected MDCK cells using MUNANA as substrate assessed as fluorescence intensity after 48 hrs; format: cell-based; conditions: Influenza A virus (A/Puerto Rico/8/1934(H1N1))
Chain of Neuraminidase (Influenza A virus) (B4URF0 as listed by the source): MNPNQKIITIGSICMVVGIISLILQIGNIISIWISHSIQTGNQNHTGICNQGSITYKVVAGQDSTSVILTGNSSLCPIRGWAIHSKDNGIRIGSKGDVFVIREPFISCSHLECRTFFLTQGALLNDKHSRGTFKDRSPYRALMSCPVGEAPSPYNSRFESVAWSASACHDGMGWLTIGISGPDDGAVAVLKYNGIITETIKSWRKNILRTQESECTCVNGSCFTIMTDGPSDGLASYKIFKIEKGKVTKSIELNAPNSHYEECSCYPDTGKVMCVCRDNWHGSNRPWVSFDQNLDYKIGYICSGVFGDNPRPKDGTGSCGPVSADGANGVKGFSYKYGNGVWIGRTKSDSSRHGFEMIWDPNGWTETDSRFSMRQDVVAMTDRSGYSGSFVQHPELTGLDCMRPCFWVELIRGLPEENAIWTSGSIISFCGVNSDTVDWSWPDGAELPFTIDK
How it was run: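 MDCK cells (2 × 10^4/well) infected with A/PR/8/34 at MOI 0.01, with samples (0.7–166 μM, DMEM with 1% DMSO) added at the same time. After 1 h at 37 °C the cells were washed and fresh sample-containing DMEM added for 48 h. Supernatant NA activity was read with MUNANA for 45 min at 37 °C (ex 355/em 485 nm). Triplicate runs; EC50 by linear extrapolation; ribavirin 0.8–200 μM control.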

MDCK = assay: Cytotoxicity against MDCK cells assessed as cell viability after 72 hrs by MTT assay; format: cell-based, Canis lupus familiaris; conditions: dog
[2] = Selectivity index, ratio of cytotoxicity for MDCK cells to EC50 for Influenza A virus A/PR/8/34 (H1N1) neuraminidase activity; format: toxicity, cell-based; conditions: dog, read-out: Selectivity Index
How it was run: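 SI calculated as CC50/EC50, with CC50 from the 72 h MDCK AlamarBlue assay and EC50 from the MUNANA neuraminidase assay on supernatants of PR8-infected MDCK cells at 48 h.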

Row | Compound | inhibition [1] | Activity (MDCK) | selectivity ratio [2]
1 | CC(=O)O[C@@H]1[C@@H](O)[C@@H](O[C@@H]2O[C@H](CO)[C@@H](O)[C@H](O)[C@H]2O)[C@H](Oc2c(-c3ccc(O)cc3)oc3cc(O[C@@H]4O[C@@H](C)[C@H](O)[C@@H](O)[C@H]4O)cc(O)c3c2=O)O[C@H]1C | inactive | Non-toxic | –
2 | C[C@@H]1O[C@@H](Oc2cc(O)c3c(=O)c(O[C@@H]4O[C@@H](C)[C@H](O)[C@@H](O)[C@H]4O[C@@H]4O[C@@H](C)[C@H](O)[C@@H](O)[C@H]4O)c(-c4ccc(O)cc4)oc3c2)[C@H](O)[C@H](O)[C@H]1O | inactive | Non-toxic | –
3 | COC(=O)C1(O)CC(C)OC1O[C@H]1[C@H](Oc2c(-c3ccc(O)cc3)oc3cc(O[C@@H]4O[C@@H](C)[C@H](O)[C@@H](O)[C@H]4O)cc(O)c3c2=O)O[C@@H](C)[C@H](O)[C@H]1O (stereo partly drawn) | inactive | Non-toxic | –
4 | COc1c(O)cc(C2CC(=O)c3c(O)c(C)c(O)c(C)c3O2)cc1O (stereo not drawn) | – | Non-toxic | 3.1
5 | C[C@@H]1O[C@@H](Oc2cc(O)c3c(=O)c(O[C@@H]4O[C@@H](C)[C@H](O)[C@@H](O)[C@H]4O[C@@H]4O[C@H](CO)[C@@H](O)[C@@H](O)[C@H]4O)c(-c4ccc(O)cc4)oc3c2)[C@H](O)[C@H](O)[C@H]1O | inactive | Non-toxic | –
6 | COC(=O)C(C)OC(O[C@H]1[C@H](Oc2c(-c3ccc(O)cc3)oc3cc(O[C@@H]4O[C@@H](C)[C@H](O)[C@@H](O)[C@H]4O)cc(O)c3c2=O)O[C@@H](C)[C@H](O)[C@H]1O)C(O)C(=O)OC (stereo partly drawn) | inactive | Non-toxic | –
7 | CC(=O)O[C@@H]1[C@@H](O)[C@@H](O[C@@H]2O[C@H](CO)[C@@H](O)[C@@H](O)[C@H]2O)[C@H](Oc2c(-c3ccc(O)cc3)oc3cc(O[C@@H]4O[C@@H](C)[C@H](O)[C@@H](O)[C@H]4O)cc(O)c3c2=O)O[C@H]1C | inactive | Non-toxic | –
8 | COc1c(O)cc([C@@H]2CC(=O)c3c(O)c(C)c(O[C@@H]4O[C@H](CO)[C@@H](O)[C@H](O)[C@H]4O)c(C)c3O2)cc1O | – | Non-toxic | 34.4
9 | O=c1c(O[C@@H]2O[C@H](CO)[C@@H](O)[C@H](O)[C@H]2O)c(-c2ccc(O)cc2)oc2cc(O)cc(O)c12 [ASTRAGALIN] | – | Non-toxic | 12.4
